Results on 1 compound are retold here after ChEMBL document CHEMBL1629601, “In vitro susceptibility of field isolates of Leishmania donovani to Miltefosine and amphotericin B: correlation with sodium antimony gluconate susceptibility and implications for treatment in areas of endemicity” (2009).

Converted amounts (≈) assume the structure as drawn.

Common to all, as to type: functional
In test [1] the test system is Leishmania donovani. Nature of the test: Antimicrobial activity against Leishmania donovani K216 promastigote. The note with it: read-out: ED50 (the source's name).
The test system of test [2] is Leishmania donovani. As to the kind of experiment: Decrease in LdMT gene expression in Leishmania donovani K417 by RT-PCR method. Put shortly: (§1)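 VL field isolates of L. donovani. Transcript levels of LdMT or LdRos3 were measured by real-time RT-PCR with SYBR green and analysed by the 2−ΔΔCt method. The expression index is the ratio of gene expression to that of the standard L. donovani strain LdAG83, and a decrease is relative to LdAG83. Values are means of three independent experiments.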

Test [3] concerns Leishmania donovani. Nature of the test: Decrease in LdRoS3 gene expression in Leishmania donovani K417 by RT-PCR method. An outline of the steps: as §1
In test [4] the test system is Leishmania donovani. As to the kind of experiment: Antimicrobial activity against Leishmania donovani K481 amastigote. To be noted: read-out: ED50 (the source's name).
Test [5] concerns Leishmania donovani. Nature of the test: Antimicrobial activity against Leishmania donovani K435 promastigote. The note with it: read-out: ED50 (the source's name).
Test [6] concerns Leishmania donovani. Nature of the test: Decrease in LdMT gene expression in Leishmania donovani K80 by RT-PCR method. Put shortly: as §1
Test [7] concerns Leishmania donovani. Nature of the test: Antimicrobial activity against Leishmania donovani K59M20 amastigote. The note with it: read-out: ED50 (the source's name).
The subject of test [8] is Leishmania donovani. Nature of the test: Antimicrobial activity against Leishmania donovani K59M20 promastigote. The note with it: read-out: ED50 (the source's name).
Test [9] has as its system Leishmania donovani. As to the kind of experiment: Antimicrobial activity against Leishmania donovani K131 promastigote. To be noted: read-out: ED50 (the source's name).
For test [10], the system named is Leishmania donovani. As to the kind of experiment: Decrease in LdRoS3 gene expression in Leishmania donovani K111 by RT-PCR method. Put shortly:
as §1

For test [11], the system named is Leishmania donovani. Nature of the test: Antimicrobial activity against Leishmania donovani K216 amastigote. To be noted: read-out: ED50 (the source's name).
Test [12] relates to Leishmania donovani. Nature of the test: Decrease in LdMT gene expression in Leishmania donovani K417M20 by RT-PCR method. An outline of the steps:
(§2)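 MIL-resistant M20 parasites were generated by raising the MIL concentration stepwise up to 20 μg/ml. LdMT or LdRos3 expression was quantified by real-time RT-PCR (SYBR green, 2−ΔΔCt method) and reported as an expression index, the ratio to the standard strain LdAG83. A decrease is relative to LdAG83. Values are means of three independent experiments.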

The test system of test [13] is Leishmania donovani. Nature of the test: Antimicrobial activity against Leishmania donovani K429 promastigote. The note with it: read-out: ED50 (the source's name).
Test [14] concerns Leishmania donovani. As to the kind of experiment: Decrease in LdMT gene expression in Leishmania donovani K216 by RT-PCR method. An outline of the steps: as §1
Test [15] deals with Leishmania donovani. Nature of the test: Antimicrobial activity against Leishmania donovani K435 amastigote. To be noted: read-out: ED50 (the source's name).
For test [16], the system named is Leishmania donovani. As to the kind of experiment: Antimicrobial activity against Leishmania donovani K417 promastigote. The note with it: read-out: ED50 (the source's name).
Test [17] deals with Leishmania donovani. As to the kind of experiment: Decrease in LdRoS3 gene expression in Leishmania donovani K59M20 by RT-PCR method. Put shortly: as §2
Test [18] deals with Leishmania donovani. As to the kind of experiment: Decrease in LdRoS3 gene expression in Leishmania donovani K429 by RT-PCR method. Put shortly: as §1
Test [19] has as its system Leishmania donovani. Nature of the test: Decrease in LdRoS3 gene expression in Leishmania donovani K439 by RT-PCR method. Put shortly: as §1
For test [20], the system named is Leishmania donovani. Nature of the test: Antimicrobial activity against Leishmania donovani K509 amastigote. To be noted: read-out: ED50 (the source's name).
Test [21] concerns Leishmania donovani. As to the kind of experiment: Decrease in LdMT gene expression in Leishmania donovani K132 by RT-PCR method. Put shortly:
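LdMT transcript levels were measured by real-time RT-PCR with SYBR green and analysed by the 2−ΔΔCt method. They are expressed as an expression index, the ratio relative to reference strain LdAG83, and are the mean of three independent experiments.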

For the compound `CCCCCCCCCCCCCCCCOP(=O)([O-])OCC[N+](C)(C)C` [MILTEFOSINE], the EC50 is 0.76 µg/mL (≈ 1.86 µM) in the test with Leishmania donovani [1]; 2.32 µg/mL (≈ 5.69 µM) in the test on Leishmania donovani [4]; 1.16 µg/mL (≈ 2.85 µM) in the test with Leishmania donovani [5]; more than 15 µg/mL in the test on Leishmania donovani [7]; more than 15 µg/mL in the test on Leishmania donovani [8]; 0.63 µg/mL (≈ 1.55 µM) with Leishmania donovani [9]. Moreover, the EC50 turned out to be 0.91 µg/mL (≈ 2.23 µM) with Leishmania donovani [11]; 1.26 µg/mL (≈ 3.09 µM) in the test on Leishmania donovani [13]; 1.08 µg/mL (≈ 2.65 µM) in the test on Leishmania donovani [15]; 1.72 µg/mL (≈ 4.22 µM) with Leishmania donovani [16]; 2.16 µg/mL (≈ 5.3 µM) in the test on Leishmania donovani [20]. Also, the “fold change (FC)” value with Leishmania donovani [2] worked out at 1.88; with Leishmania donovani [3], 5.02; in the test on Leishmania donovani [6] it was 1.24; with Leishmania donovani [10], 5.26; in the test with Leishmania donovani [12], 11.3; in the test with Leishmania donovani [14], 1.4. In addition, the “fold change (FC)” value with Leishmania donovani [17] amounted to 100; with Leishmania donovani [18] it was 8.85; in the test with Leishmania donovani [19], 3.12; with Leishmania donovani [21], 5.5.
